For 18 compounds, Concentration, IC50 and Ki results are on record in ChEMBL document CHEMBL1137151, “Novel factor Xa inhibitors based on a 2-carboxyindole scaffold: SAR of P4 substituents in combination with a neutral P1 ligand” (Bioorg Med Chem Lett, 2004).

The target in experiment [1] is T1, Prothrombin (Homo sapiens, UniProt P00734). Put plainly: Concentration required to double plasma clotting prothrombin time. It is filed as functional, cell-free. The method, boiled down:
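Standard plasma coagulation assays, APTT and PT respectively. The value is the inhibitor concentration that doubles plasma clotting time.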

The target of experiment [2] is T1, Prothrombin. Put plainly: Inhibitory concentration in dilute prothrombin time assay. It is filed as functional. The method, boiled down: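 Dilute prothrombin time assay, run as PT with diluted thromboplastin reagent. The value is the inhibitor concentration giving 50% inhibition of dPT.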
A further experiment concerns the target Coagulation factor X (Homo sapiens, UniProt P00742). Put plainly: Inhibitory activity against serine protease factor Xa.
The target of another experiment is Trypsin (Homo sapiens, UniProt P07477+P07478+P35030). Put plainly: Inhibitory activity against coagulation factor trypsin. In kind it is protein assay.
Experiment [3] deals with T1, Prothrombin. Put plainly: Inhibitory activity against coagulation factor II (thrombin).
Experiment [4] concerns the target Tissue-type plasminogen activator (Homo sapiens, UniProt P00750). Put plainly: Inhibitory activity against human tissue plasminogen activator.

Coagulation factor X, sequence (P00742 41-179 limits assumed): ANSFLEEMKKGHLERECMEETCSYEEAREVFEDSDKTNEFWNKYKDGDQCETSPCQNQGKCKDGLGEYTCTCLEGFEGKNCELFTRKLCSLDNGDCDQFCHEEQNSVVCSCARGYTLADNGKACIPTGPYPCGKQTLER
Coagulation factor X, sequence (P00742 235-488 limits assumed): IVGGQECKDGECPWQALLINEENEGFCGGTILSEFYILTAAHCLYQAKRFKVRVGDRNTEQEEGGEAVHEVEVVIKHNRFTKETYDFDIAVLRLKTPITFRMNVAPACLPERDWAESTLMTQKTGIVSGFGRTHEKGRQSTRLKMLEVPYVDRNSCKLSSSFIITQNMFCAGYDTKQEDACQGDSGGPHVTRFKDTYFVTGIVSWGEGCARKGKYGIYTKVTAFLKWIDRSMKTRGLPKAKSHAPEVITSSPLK
Tissue-type plasminogen activator, sequence (P00750 whole entry): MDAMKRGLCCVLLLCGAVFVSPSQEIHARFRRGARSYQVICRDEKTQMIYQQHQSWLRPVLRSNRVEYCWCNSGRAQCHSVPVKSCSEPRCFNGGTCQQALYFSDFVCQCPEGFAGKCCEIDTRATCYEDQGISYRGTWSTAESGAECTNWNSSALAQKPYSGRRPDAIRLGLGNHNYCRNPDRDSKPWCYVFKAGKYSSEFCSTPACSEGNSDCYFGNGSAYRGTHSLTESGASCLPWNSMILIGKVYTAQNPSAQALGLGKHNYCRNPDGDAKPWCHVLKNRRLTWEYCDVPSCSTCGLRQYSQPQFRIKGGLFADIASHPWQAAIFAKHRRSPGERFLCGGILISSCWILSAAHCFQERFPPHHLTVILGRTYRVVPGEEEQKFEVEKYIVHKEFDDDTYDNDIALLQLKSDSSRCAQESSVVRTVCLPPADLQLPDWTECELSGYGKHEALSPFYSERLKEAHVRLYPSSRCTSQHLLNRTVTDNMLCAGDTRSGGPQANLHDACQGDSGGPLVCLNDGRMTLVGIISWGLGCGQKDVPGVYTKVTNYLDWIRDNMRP

As for `CCCN1CCC(NC(=O)c2cc3ccccc3n2Cc2cc(-c3ccc(Cl)s3)on2)CC1`, the Concentration on Prothrombin [1] was found to be 15.6 µM. Moreover, the IC50 against Prothrombin [2] amounted to 1560 nM.

Take `CC(C)N1CCC(CNC(=O)c2cc3ccccc3n2Cc2cc(-c3ccc(Cl)s3)on2)CC1`: the affinity at Coagulation factor X, expressed as Ki, was 161 nM.

Regarding `O=C(NC1CCN(C2CCOCC2)CC1)c1cc2ccccc2n1Cc1cc(-c2ccc(Cl)s2)on1`, on Coagulation factor X, the affinity corresponds to a Ki of 95 nM.

Take `CC(C)N1CC(CNC(=O)c2cc3ccccc3n2Cc2cc(-c3ccc(Cl)s3)on2)C1`: the affinity at Coagulation factor X corresponds to a Ki of 839 nM.

Turning to `O=C(c1cc2ccccc2n1Cc1cc(-c2ccc(Cl)s2)on1)N1CCC(Oc2ccncc2)CC1`, the Ki at Coagulation factor X stood at 2900 nM.

Take `CN1CCC(NC(=O)c2cc3ccccc3n2Cc2cc(-c3ccc(Cl)s3)on2)CC1`: the Concentration at Prothrombin [1] was found to be 30.7 µM. Also, the Ki is more than 100000 nM on Trypsin, more than 10000 nM on Prothrombin [3] and more than 100000 nM in experiment [4]. At Prothrombin [2], this compound showed an IC50 of 1550 nM.

As for `O=C(NC1CCN(C2CCCC2)CC1)c1cc2ccccc2n1Cc1cc(-c2ccc(Cl)s2)on1`, the Ki on Coagulation factor X worked out at 71 nM.

In the case of `O=C(NC1CN(c2ccncc2)C1)c1cc2ccccc2n1Cc1cc(-c2ccc(Cl)s2)on1`, the Concentration on Prothrombin [1] turned out to be 6.2 µM. The Ki at Coagulation factor X is 12 nM; at Trypsin, more than 100000 nM; on Prothrombin [3], more than 10000 nM; in experiment [4] it was more than 100000 nM. Moreover, the IC50 against Prothrombin [2] came out at 370 nM.

As to `O=C(NC1CCN(c2ccncc2)CC1)c1cc2ccccc2n1Cc1cc(-c2ccc(Cl)s2)on1`, the Concentration on Prothrombin [1] was 6.04 µM. In addition, the figures for the Ki (on Trypsin; on Prothrombin [3]; in experiment [4]) were more than 100000 nM, more than 10000 nM and more than 100000 nM, respectively. The IC50 against Prothrombin [2] was 230 nM.

Turning to `CC(C)CN1CC(NC(=O)c2cc3ccccc3n2Cc2cc(-c3ccc(Cl)s3)on2)C1`, the affinity at Coagulation factor X corresponds to a Ki of 345 nM.

On Coagulation factor X, `O=C(NC1CCN(C2CCCCC2)CC1)c1cc2ccccc2n1Cc1cc(-c2ccc(Cl)s2)on1` returned a Ki of 106 nM.

Consider `CC(C)N1CC[C@@H](NC(=O)c2cc3ccccc3n2Cc2cc(-c3ccc(Cl)s3)on2)C1`, for which the Concentration on Prothrombin [1] was 13.7 µM. For the same compound, the Ki at Trypsin is more than 100000 nM; on Prothrombin [3], more than 10000 nM; in experiment [4], more than 100000 nM. At Prothrombin [2], this compound came in with an IC50 of 620 nM.

On to `O=C(NC1CCN(C2CC2)CC1)c1cc2ccccc2n1Cc1cc(-c2ccc(Cl)s2)on1`, for which the Concentration on Prothrombin [1] worked out at 19.6 µM. The results for the Ki (on Trypsin; at Prothrombin [3]; in experiment [4]) were more than 100000 nM, 8220 nM and more than 100000 nM, respectively. At Prothrombin [2], this compound displayed an IC50 of 1790 nM.

`CS(=O)(=O)N1CCC(NC(=O)c2cc3ccccc3n2Cc2cc(-c3ccc(Cl)s3)on2)CC1`: the Ki at Coagulation factor X came out at 125 nM.

As to `O=C(c1cc2ccccc2n1Cc1cc(-c2ccc(Cl)s2)on1)N1CCC(Nc2ccncc2)CC1`, the Concentration on Prothrombin [1] came out at 5.78 µM. Further, the Ki at Trypsin is more than 100000 nM; on Prothrombin [3], 3160 nM; in experiment [4], 64000 nM. Further, the concentration for half-maximal inhibition (IC50) against Prothrombin [2] turned out to be 190 nM.

As for `CC(C)N1CC(NC(=O)c2cc3ccccc3n2Cc2cc(-c3ccc(Cl)s3)on2)C1`, the affinity at Coagulation factor X, expressed as Ki, was 225 nM.

`CC(C)N1CCC(NC(=O)c2cc3ccccc3n2Cc2cc(-c3ccc(Cl)s3)on2)CC1`: the Concentration on Prothrombin [1] was 5.41 µM. For the same compound, the Ki at Trypsin is more than 100000 nM; at Prothrombin [3] it was 2760 nM; in experiment [4] it was more than 100000 nM. Moreover, the IC50 at Prothrombin [2] came out at 420 nM.

On Prothrombin [1], `CCN1CCC(NC(=O)c2cc3ccccc3n2Cc2cc(-c3ccc(Cl)s3)on2)CC1` returned a Concentration of 9.02 µM. Also, the Ki was more than 100000 nM at Trypsin, more than 10000 nM on Prothrombin [3] and more than 100000 nM in experiment [4]. Inhibition against Prothrombin [2] was half-maximal at 370 nM (IC50).
